Tn7 DDE FP: DD(E)-Tn7 binding inhibition, primary FP screen | P02675 | FP displacement of FITC-Tn7 peptide from fibrin DD(E); 0% = median of compound wells per plate | inhibition, % at 8.3 µM | 370,000 compounds, 0.13% hits | AID 720508;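 active = inhibition above the mean of compounds falling within the control limits plus 3 SD of them, cut at about 14% in these data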;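 note: 0% = plate median of compound wells and 100% = 10 µM Aha-Tn7 peptide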
Target sequence (P02675 whole entry, looked up): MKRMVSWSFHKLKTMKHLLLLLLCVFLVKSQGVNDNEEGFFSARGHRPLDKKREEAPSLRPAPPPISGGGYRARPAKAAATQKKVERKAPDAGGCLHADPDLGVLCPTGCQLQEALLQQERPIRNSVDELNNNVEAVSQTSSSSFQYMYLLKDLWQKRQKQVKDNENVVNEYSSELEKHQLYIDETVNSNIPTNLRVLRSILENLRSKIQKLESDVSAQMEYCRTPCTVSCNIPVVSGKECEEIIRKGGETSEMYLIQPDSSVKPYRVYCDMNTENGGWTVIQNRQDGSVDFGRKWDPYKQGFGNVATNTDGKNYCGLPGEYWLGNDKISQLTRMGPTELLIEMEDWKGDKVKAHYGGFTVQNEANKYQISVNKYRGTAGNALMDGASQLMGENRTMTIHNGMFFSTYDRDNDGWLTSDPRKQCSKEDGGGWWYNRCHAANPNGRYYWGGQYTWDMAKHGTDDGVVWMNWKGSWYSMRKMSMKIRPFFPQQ
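Assay system: Human fibrin DD(E) protein | Medium: Tris buffer with calcium and detergent, pH 7.8 | Reagent: 0.1 µM fluorescent Tn7 | Compound dosing: Single point at 8.3 µM | Times: 10 min preincubation, 3 h with tracer, room temperature | Detection: Fluorescence polarization of the labelled Tn7 tracer | Controls: Aha-Tn7 high control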
SIAE inh: inhibitors of human sialic acid acetylesterase SIAE. Q9HAT2. inhibition, % at 9.66 µM. 370,000 compounds, 0.69% hits. SIAE FP-Rh probe binding, fluorescence polarization;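 active = inhibition above a cutoff: mean of compounds within the control limits plus 3 SD of those, cut at about 17% in these data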;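 note: 0% = plate median of compound wells and 100% = probe without SIAE protein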
DDE Tn6 FP inh: DD(E)-Tn6 binding inhibition, primary FP screen; P02675; inhibition, % at 8.3 µM; Fibrin DD(E) TRITC-Tn6 fluorescence polarization displacement; AID 720509; 370,000 compounds, 0.21% hits;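 active = inhibition above a per-campaign cutoff: mean of compounds within control limits plus 3 SD, cut at about 15% in these data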;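 note: 0% = median of all compound wells on the plate and 100% = blocking peptide control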
mABHD4 FP: inhibits mouse alpha/beta hydrolase domain 4; inhibition, % at 8.92 µM; Q8VD66; AID 720543; 370,000 compounds, 0.54% hits; purified mABHD4, FP-Rh probe fluorescence polarization;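 active = inhibition exceeding the mean over every tested compound plus 3 SD, cut at about 30% in these data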;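 note: 0% = plate median of compound wells and 100% = S159A mutant with DMSO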
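Assay system: Wild-type mouse ABHD4 protein | Medium: HEPES pH 7.0 buffer, 150 mM NaCl, 0.01% Pluronic F-127 | Incubation: Enzyme–compound pre-incubation 45 min, then probe 60 min, both 25 °C | Technique: Fluorescence polarization with parallel and perpendicular emission, 525/598 nm | Evaluation: % inhibition of FP-Rh probe binding versus controls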
TCR-CD3 inh: blocks the human TCR-CD3 interaction; TAMRA-labeled TCR probe fluorescence, biochemical; AID 651800; 360,000 compounds, 0.37% hits; inhibition, % at 9.4 µM; in the data active = inhibition above about 19%;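 note: recombinant mutant TCR 2C K166C tagged with TAMRA read by polarization; 0% = receptor in buffer alone and 100% = receptor with positive control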
HTRA1 inh: blocks human HTRA1 serine peptidase. Q92743. recombinant HTRA1, FP-rhodamine activity-based probe, fluorescence polarization. inhibition, % at 5.96 µM. 340,000 compounds, 0.5% hits. AID 504803; in the data active = inhibition above about 36%;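 note: 0% = enzyme with DMSO and 100% = wells lacking enzyme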
SIAE inh conf: confirmation of human SIAE inhibitors | inhibition, % at 9.66 µM | SIAE FP-Rh activity-based probe, fluorescence polarization | 2,300 compounds, 13% hits | shares compounds with SIAE inh;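 active = mean inhibition of the replicates above the hit cutoff set in the primary screen, cut at about 17% in these data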;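 note: 0% = SIAE with DMSO and probe and 100% = probe without SIAE; inhibitors lower polarization as more probe stays unbound to SIAE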
Active calls of the source: *. An excerpt weighted towards active compounds, which were near 1.8% of everything screened.

For S=C(Nc1ccccc1)Nc1ccccn1 the results were Tn7 DDE FP 0.8, SIAE inh 4.0, DDE Tn6 FP inh 3.9, mABHD4 FP -3.1, TCR-CD3 inh 1.6 and HTRA1 inh 0.0.
`Cc1occc1C(=O)NNC(=S)Nc1cccc([N+](=O)[O-])c1` gave Tn7 DDE FP 1.5, SIAE inh 21.8*, DDE Tn6 FP inh -6.6, mABHD4 FP 7.7, TCR-CD3 inh 3.8, HTRA1 inh 4.3 and SIAE inh conf 3.1.
Screening CCO/C=C/C(O)(CNC(=O)c1ccc(C(C)(C)C)cc1)C(F)(F)F (stereo not drawn) returned Tn7 DDE FP 1.0, SIAE inh 59.6*, DDE Tn6 FP inh -0.9, mABHD4 FP -12.4, TCR-CD3 inh -5.2, HTRA1 inh -5.3 and SIAE inh conf -1.5.
O=C(Cc1cn(Cc2ccccc2)c2ccccc12)Nc1ccc(Nc2cccnc2)cc1 was read as Tn7 DDE FP -4.5, SIAE inh 26.1*, DDE Tn6 FP inh -2.8, mABHD4 FP 22.4, TCR-CD3 inh -8.3 and SIAE inh conf 27.6*.
`O=S(=O)(O)c1cc(O)c2cc(Nc3ccccc3)ccc2c1` gave Tn7 DDE FP -8.3, SIAE inh 18.4*, DDE Tn6 FP inh -2.0, mABHD4 FP 65.5*, TCR-CD3 inh 19.2*, HTRA1 inh 27.3 and SIAE inh conf 43.2*.
For CC(=O)c1c(C)[nH]c(C(=O)NCc2ccccc2)c1C the results were Tn7 DDE FP -0.2, SIAE inh 26.3*, DDE Tn6 FP inh 3.9, mABHD4 FP -0.4, TCR-CD3 inh 3.0, HTRA1 inh -1.0 and SIAE inh conf -0.6.
CC(C)(C)c1cc(C(=O)C[n+]2ccc(C(=O)NCCCO)cc2)cc(C(C)(C)C)c1O was read as Tn7 DDE FP 3.4, SIAE inh 17.9*, DDE Tn6 FP inh 0.5, mABHD4 FP -12.3, TCR-CD3 inh -1.9, HTRA1 inh -3.5 and SIAE inh conf 0.3.
Screening COc1ccc(NC(=O)Nc2ccc3c(c2)C(=O)N([C@H](C)CO)C[C@H](C)[C@@H](CN(C)S(=O)(=O)c2ccc(OC)cc2)O3)cc1 returned Tn7 DDE FP 9.6, SIAE inh 22.2*, DDE Tn6 FP inh 3.1, mABHD4 FP -2.1, TCR-CD3 inh 0.7, HTRA1 inh -8.5 and SIAE inh conf -3.8.
CCOc1ccc(CNC(=S)N/N=C\c2ccc([N+](=O)[O-])cc2)cc1 was read as Tn7 DDE FP 2.4, SIAE inh 3.3, DDE Tn6 FP inh 4.5, mABHD4 FP -2.0, TCR-CD3 inh 4.5 and HTRA1 inh 2.5.
Screening COc1c(S(=O)(=O)N2CCN(C(=O)c3ccco3)CC2)ccc(Cl)c1Cl returned Tn7 DDE FP -2.6, SIAE inh 73.0*, DDE Tn6 FP inh 1.1, mABHD4 FP -2.9, TCR-CD3 inh 6.5, HTRA1 inh -0.4 and SIAE inh conf 1.6.
For Cc1ccc(NC(=O)NNC(=O)c2cc3ccccc3cc2O)c(C)c1 the results were Tn7 DDE FP -6.0, SIAE inh 21.8*, DDE Tn6 FP inh -3.7, mABHD4 FP 17.8, TCR-CD3 inh 14.3, HTRA1 inh 35.1 and SIAE inh conf -4.0.
Screening COCCCNC(=O)c1cc(Sc2ccc(F)cc2)nc2ccccc12 returned Tn7 DDE FP 4.8, SIAE inh 17.5*, DDE Tn6 FP inh 2.4, mABHD4 FP -6.0, TCR-CD3 inh -3.0, HTRA1 inh 4.7 and SIAE inh conf 0.9.
Screening CCCCCCn1c(N(CC)CC)nc2c1c(=O)[nH]c(=O)n2C returned Tn7 DDE FP -9.3, SIAE inh 22.7*, DDE Tn6 FP inh 3.3, mABHD4 FP 5.2, TCR-CD3 inh 6.8, HTRA1 inh 8.8 and SIAE inh conf -2.2.
`Cc1c(Cl)cnc(NC(=O)COC(=O)/C=C/c2ccco2)c1Cl` gave Tn7 DDE FP 2.7, SIAE inh 3.0, DDE Tn6 FP inh -3.4, mABHD4 FP 7.9, TCR-CD3 inh -0.3 and HTRA1 inh 5.2.
Screening Cc1ccc(S(=O)(=O)N[C@H](CNCc2ccccc2)C(C)C)cc1 returned Tn7 DDE FP -0.2, SIAE inh 1.0, DDE Tn6 FP inh -7.0, mABHD4 FP 0.0 and TCR-CD3 inh -5.2.
O[C@H](COc1ccc(Cl)cc1)CN1CCC(C(O)(c2ccccc2)c2ccccc2)CC1 was read as Tn7 DDE FP -1.6, SIAE inh 4.1, DDE Tn6 FP inh 0.5 and mABHD4 FP 6.2.
Screening O=C(NCCc1c[nH]c2ccccc12)c1ccc(Sc2ccccc2Cl)c([N+](=O)[O-])c1 returned Tn7 DDE FP 0.7, SIAE inh -11.0, DDE Tn6 FP inh 7.5 and mABHD4 FP -27.6.
For Cn1c(NC2CCCCC2)cc(=O)n(C)c1=O the results were Tn7 DDE FP 3.5, SIAE inh -1.6, DDE Tn6 FP inh 3.6, mABHD4 FP -3.3, TCR-CD3 inh 2.0 and HTRA1 inh 5.0.
For COc1ccc(NC(=O)C[C@H]2C(=O)N(C3CCCCC3)C[C@@H]2C)cc1 the results were Tn7 DDE FP -8.2, SIAE inh 4.3, DDE Tn6 FP inh -1.3, mABHD4 FP 2.2, TCR-CD3 inh -0.7 and HTRA1 inh 5.7.
Cc1nc2c(C)cccc2cc1C(=O)N/N=C/c1cccnc1 was read as Tn7 DDE FP -1.6, SIAE inh 18.3*, DDE Tn6 FP inh 4.0, mABHD4 FP 4.6, TCR-CD3 inh 0.7, HTRA1 inh 2.6 and SIAE inh conf 2.5.
O=C(Nc1ccc(N2CCCC2)cc1)c1cccc(F)c1 was read as Tn7 DDE FP -2.8, SIAE inh 17.6*, DDE Tn6 FP inh -2.4, mABHD4 FP 9.2, TCR-CD3 inh -9.7, HTRA1 inh 26.1 and SIAE inh conf -0.8.
`Nc1c(C(=O)N/N=C/c2cccnc2)oc2nc(-c3ccco3)cc(-c3ccco3)c12` gave Tn7 DDE FP 1.6, SIAE inh 5.0, DDE Tn6 FP inh -13.3, mABHD4 FP 23.2 and TCR-CD3 inh 16.2.
`O=C1CC(c2ccc(O)c(O)c2)Oc2cc(O)cc(O)c21` (stereo not drawn) gave Tn7 DDE FP 1.3, SIAE inh 8.1, DDE Tn6 FP inh -7.0, mABHD4 FP 23.2, TCR-CD3 inh 11.1 and HTRA1 inh 26.6.
COC(=O)[C@]12C[C@H](CC(=O)NCc3cccc(C(F)(F)F)c3)C(=O)N(Cc3ccc(Cl)cc3Cl)C1=C[C@H](C(C)(C)C)O[C@@H]2C was read as Tn7 DDE FP 7.9, SIAE inh -0.9, DDE Tn6 FP inh 2.0 and mABHD4 FP -5.6.

Screening data: PubChem BioAssay, The Scripps Research Institute Molecular Screening Center
